Bioassay records (PubChem BioAssay)
Compounds with a hit are over-represented: about 1.4% of the library has one in this group of screens.
CDK5 p35 inh – inhibitors of human CDK5/p35 kinase. Q00535+Q15078. Recombinant CDK5/p35, ADP-Glo luminescence, 60 min. inhibition, % at 10 µM. actives 0.01% (n = 330,000). AID 488839;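 active = highest replicate inhibition of at least 50% and at least 75% of replicates reaching 50%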;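 also: plate controls were DMSO neutral control for no effect and GW8510 at 10 µM for full effect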
Target sequence (Q00535 whole entry, looked up): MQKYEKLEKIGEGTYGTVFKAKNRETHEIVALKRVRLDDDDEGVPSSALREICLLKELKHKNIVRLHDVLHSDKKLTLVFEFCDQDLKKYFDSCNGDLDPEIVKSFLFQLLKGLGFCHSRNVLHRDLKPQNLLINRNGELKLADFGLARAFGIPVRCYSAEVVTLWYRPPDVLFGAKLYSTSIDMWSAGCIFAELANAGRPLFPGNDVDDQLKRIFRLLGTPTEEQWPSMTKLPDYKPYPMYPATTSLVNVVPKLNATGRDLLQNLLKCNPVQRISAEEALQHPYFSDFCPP
Target sequence (Q15078 whole entry, looked up): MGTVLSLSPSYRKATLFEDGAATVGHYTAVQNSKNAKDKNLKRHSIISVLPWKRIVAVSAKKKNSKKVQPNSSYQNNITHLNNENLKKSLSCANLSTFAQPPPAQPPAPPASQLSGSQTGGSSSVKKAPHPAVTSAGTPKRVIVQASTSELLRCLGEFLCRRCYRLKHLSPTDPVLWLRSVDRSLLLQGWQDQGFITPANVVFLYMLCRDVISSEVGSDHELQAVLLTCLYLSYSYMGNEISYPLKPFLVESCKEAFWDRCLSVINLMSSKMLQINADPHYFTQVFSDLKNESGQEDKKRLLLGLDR
CAL PDZ FP-1 – blocks peptide binding to the human CAL PDZ domain; Q9HD26; purified CAL PDZ, TMR-peptide fluorescence polarization, 1 h; inhibition, % at 24.9 µM; actives 0.92% (n = 300,000); AID 602252;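 active = mean inhibition of at least 30% with at least half of replicates also reaching 30%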;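 also: 0% = DMSO neutral control and 100% = excess unlabeled competitor peptide PRC23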
PvdQ acylase – P. aeruginosa PvdQ acylase inhibition; inhibition, % at 10 µM; actives 0.063% (n = 340,000); purified PvdQ acylase, fluorescence plate reader; in the data active = inhibition above about 30%, passing the limit was not always enough;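 also: 0% = vehicle neutral wells and 100% = reference inhibitor wells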
Tb MetRS inh – Trypanosoma brucei MetRS inhibition | AID 624268 | actives 0.4% (n = 360,000) | purified T. brucei MetRS, ATP depletion, Kinase-Glo luminescence | inhibition, % at 11.9 µM;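 active = inhibition above a per-plate cutoff of the control wells' mean inhibition plus 3 SD, cut at about 5.5% in these data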;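 also: 0% = DMSO wells median and 100% = median of wells with control inhibitor compound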
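System: purified T. brucei MetRS enzyme / Detection: Kinase-Glo luciferase luminescence reporting remaining unconsumed ATP / Medium: HEPES buffer with MgCl2, KCl, DTT, spermine, BSA, pyrophosphatase / Replication: singlicate, one well per compound / Evaluation: percent inhibition relative to median high and low control wells / Schedule: 2 h aminoacylation at 25 °C after 15 min preincubation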
CAL PDZ FP-2 – human CAL PDZ-peptide interaction inhibition; purified CAL PDZ, TMR-peptide fluorescence polarization, 1 h; inhibition, % at 20 µM; AID 504414; Q9HD26; actives 0.02% (n = 330,000);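 active = highest replicate inhibition of at least 40%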;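 also: plate controls were DMSO neutral control wells for no effect and unlabeled competitor peptide control wells for full effect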
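Assay system – tagged CAL PDZ protein CerCALP, purified · Timing – 1 h at RT · Compound – single point, 20 µM · Measured by – fluorescence polarization from S- and P-plane intensities, G-factor corrected · Evaluation – inhibition from polarization loss · Probe or stimulus – TMR reporter peptide T*-PRC34 · Buffer or medium – pH 7.4 phosphate-saline buffer, reducing agent, detergent, IgG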
Dyrk1A ADPGlo – inhibitors of rat Dyrk1A kinase. ADP-Glo luminescence, NFATc1 peptide. actives 0.43% (n = 310,000). Q63470. inhibition, % at 12.5 µM; in the data active = inhibition above about 50%;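 also: plate controls were vehicle with enzyme for no effect and no enzyme for full effect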
* = called active by the depositor; . = not tested or not shown; + = active, no number.

SMILES	CDK5 p35 inh	CAL PDZ FP-1	PvdQ acylase	Tb MetRS inh	CAL PDZ FP-2	Dyrk1A ADPGlo
CCOC1=CC(=O)OC(c2ccccc2)C1 (stereo unspecified)	-1.0	5.4	80.8*	-0.4	-0.6	-0.4
O=C(NNC(=O)c1cccs1)c1ccc(Cl)cc1	0.0	-2.1	-14.6	-0.5	-1.1	-2.6
Cc1ccc([C@@H]2CC=C(C(=O)O)[C@H](c3ccccc3)N2S(=O)(=O)c2ccc(C)cc2)cc1	0.2	50.2*	-7.6	-0.2	-1.3	-8.7
CCC(C)c1ccccc1NC(=O)COC(=O)CCc1cc(OC)c(OC)c(OC)c1 (stereo unspecified)	-1.0	83.2*	-12.2	0.3	-0.7	1.2
CCOC(=O)CN1C(=O)c2ccccc2C1=O	0.9	50.7*	-11.2	-0.3	0.7	1.5
CCOC(=O)N1CCC(N2C(=O)c3ccccc3C2Nc2ccc(S(=O)(=O)N(CC)CC)cc2)CC1 (stereo unspecified)	-1.5	67.0*	-11.9	0.3	-0.8	-0.2
CCOC(=O)Cc1nnc(NC(=O)CSc2nnc3c(n2)[nH]c2ccccc23)s1	-1.4	-1.3	-6.1	0.6	-4.3	-1.1
COc1ccc2[nH]c(=O)c(CN(C(=O)c3cccnc3)c3ccc(C)cc3C)cc2c1	2.3	33.5*	-17.4	0.0	-0.6	-3.8
COc1ccc(CC(=O)NCC2CCCN(Cc3cccc(SC)c3)C2)cc1 (stereo unspecified)	0.3	-6.0	-18.3	-0.5	.	5.4
COc1ccc2cc3cc(C(=O)NCCN4CCc5ccccc5C4)oc3nc2c1	0.1	3.9	2.7	-0.1	-4.9	76.9*
Cc1cc(N2CCN(C(C(=O)NC3CCCC3)c3ccco3)CC2)c2ccccc2n1 (stereo unspecified)	.	.	.	-0.1	.	.
COc1ccc(C2=Nc3ccccc3N(C(=O)c3ccc4ncccc4c3)C2C(=O)NC(C)(C)C)cc1 (stereo unspecified)	.	.	.	-0.4	.	.
COc1ccc(-c2nc3ccc(Cl)cn3c2CC(C)(C)C)cc1OC	.	.	.	0.2	.	.
COc1cc(CC(=O)NC2CCCc3ccccc32)cc(OC)c1OC (stereo unspecified)	-2.3	42.9*	-13.8	0.3	-0.7	-3.5
CN(c1ncnc(N)c1[N+](=O)[O-])C1CCCCC1	3.0	-2.2	37.9*	-0.8	-2.6	16.9
CC(=O)Nc1ccc(C(=O)CN2C(=O)NC3(CCOc4ccccc43)C2=O)c(F)c1 (stereo unspecified)	0.5	39.6*	-1.6	-0.2	-1.0	1.0
O=C(Nc1ccc(F)c(Cl)c1)c1cc(C2CCCCN2C(=O)c2ccc3c(c2)CCO3)on1 (stereo unspecified)	.	.	.	-0.4	.	.
CCc1nc2ccc(C(=O)Nc3cc(-c4ccccc4)ccc3OC)cn2c1N(CCN(C)C)CC1CC1	.	.	.	0.5	.	.
COCCCNC(=O)C[C@@H]1C[C@@]2(C(=O)OC)CCCCC=C2N(Cc2ccco2)C1=O	.	.	.	-0.8	.	.
O=C(NCCCc1ccncc1)C1CCC(=O)N(Cc2cccc(C(F)(F)F)c2)C1 (stereo unspecified)	-3.0	2.8	-11.2	-0.5	-1.6	3.9
O=C(O)c1ccc(Cl)c(S(=O)(=O)Nc2ccc(S(=O)(=O)N3CCCC3)cc2)c1	0.8	-4.8	12.7	-0.4	-0.6	0.1
CCN1CC2=C(OC(N)=C(C#N)C2c2ccccc2)/C(=C\c2ccccc2)C1 (stereo unspecified)	-1.5	-1.8	5.0	-0.8	.	-2.4
COc1cc(/C=N/NC(=O)CSc2ccccn2)ccc1O	-1.8	43.8*	-7.8	-0.5	-1.1	.
O=C(Nc1cccc(-n2cnnn2)c1)c1ccc(OC(F)(F)F)cc1	0.0	98.4*	-13.9	0.5	-1.7	4.2
Cc1ccc(-c2ccc(CN3C(CC(C)C)C(=O)N(Cc4cn(CC5CCCCC5)nn4)CCS3(=O)=O)cc2)cc1 (stereo unspecified)	.	.	.	-1.0	.	.
SMILES	CDK5 p35 inh	CAL PDZ FP-1	PvdQ acylase	Tb MetRS inh	CAL PDZ FP-2	Dyrk1A ADPGlo
CC(=O)NC12CC3CC(C1)CC(C(=O)Nc1cccc(S(=O)(=O)N4CCCCCC4)c1)(C3)C2	0.0	193.7*	-13.1	-0.2	-1.9	-0.7
O=C(O)c1ccccc1Sc1ncnc2sc3c(c12)CCC3	-0.5	64.8*	-20.8	0.6	.	2.6
O=C(O)CSc1cc(NS(=O)(=O)c2ccc(Br)cc2)c2ccccc2c1O	17.9	13.4	-9.1	0.7	42.3*	-0.8
Cc1ccccc1Nc1c(-c2ccccn2)nc2ccccn12	-3.4	81.5*	-5.1	0.6	0.2	6.9
c1ccc(CN2CCCC3(CCCN(Cc4nc(COc5ccccc5)no4)C3)C2)cc1 (stereo unspecified)	-1.7	51.9*	-10.2	-0.7	-1.1	-3.3
Cc1noc(C)c1COc1ccc(C(=O)OC(C)C(=O)Nc2ccc(S(=O)(=O)N3CCOCC3)cc2)cc1 (stereo unspecified)	-0.5	54.2*	-13.0	-0.4	-0.6	4.0
CCN1C(=O)[C@H]2[C@@H](c3ccc(-c4ccc(Cl)c(Cl)c4)cc3)N3CCCC[C@@]3(C(=O)OC)[C@H]2C1=O	-0.6	34.6*	-9.9	-0.4	-1.1	-2.0
O=C(NCC1(c2ccccc2)CCCC1)C(=O)NCC1(c2ccccc2)CCCC1	0.4	-4.8	-14.8	-0.4	-0.1	-8.6
CNC1=C(N(C(C)=O)c2ccc(Br)cc2)C(=O)c2ccccc2C1=O	-0.6	-5.9	-2.3	1.1	0.5	11.2
N#CC1=C(Nc2ccccc2Cl)SC2(CCCC2)NC1=O	.	.	.	-1.0	.	.
Cc1nn(Cc2ccc(Cl)c(Cl)c2)c(C)c1NC(=O)c1sc2ccccc2c1Cl	1.0	34.6*	-17.9	-0.2	.	.
O=c1c(OC2OC(CO)C(O)C(O)C2OC2OC(CO)C(O)C(O)C2OC2OC(CO)C(O)C(O)C2O)c(-c2ccc(O)c(O)c2)oc2cc(O)cc(O)c12 (stereo unspecified)	-0.7	-0.2	4.7	0.4	0.0	25.7
COc1ccc(/C(N)=N/OC(=O)Cc2ccccc2[N+](=O)[O-])cc1	0.0	-5.2	-11.8	-0.2	-3.0	-10.0
CC(C)CNC(=O)NC(=O)COC(=O)COc1ccc(Cl)cc1Cl	-0.1	45.0*	-2.7	0.2	-0.7	2.9
CN(C(=O)COC(=O)/C=C/c1ccc2ccccc2n1)c1c(N)n(Cc2ccccc2)c(=O)[nH]c1=O	-0.1	-1.5	-7.8	-0.1	-1.1	-5.4
O=C(CNC(=O)c1ccccc1Cl)N/N=C/c1ccc2c(c1)OCO2	1.6	95.9*	8.8	0.1	-2.0	-5.1
CC(=O)N(/C=C1\SC(=S)N(c2ccccc2)C1=O)c1ccccc1	1.5	34.9*	-6.1	-0.3	-2.1	0.0
Cc1ccn2c(Nc3ccccc3C)c(-c3ccccn3)nc2c1	-0.8	-1.5	2.1	-0.9	0.1	10.7
O=C(CSc1nnnn1-c1ccccc1)NCc1cccs1	-1.2	0.9	2.7	-1.5	-0.9	1.9
Cc1ccc(C)c(N(CC(=O)N2CCCC2)S(C)(=O)=O)c1	-3.9	76.5*	-12.0	0.0	4.0	5.3
C=C(C)CNC(=S)N/N=C/C1=CCC2CC1C2(C)C (stereo unspecified)	-1.5	49.0*	-9.9	-0.2	-0.4	6.5
CN(C)c1ccc(C(=O)OCC(=O)NC2CCCCCC2)cc1	-1.3	31.9*	-13.5	0.1	27.7	5.9
NC(=O)c1cccc(-c2ccnc3c2CC(C(=O)NCc2ccccc2)O3)c1 (stereo unspecified)	.	.	.	0.2	.	.
COCCN(C(=O)CSc1nc2ccccc2s1)c1c(N)n(Cc2ccccc2)c(=O)[nH]c1=O	0.6	99.1*	-4.4	-0.5	-0.7	-1.0
COc1ccc(OC2(C)CCN(Cc3ccc(-c4ccccc4)o3)C2)cc1 (stereo unspecified)	.	.	.	-0.2	.	.
